Converted amounts (≈) assume the structure as drawn.
How the values were obtained:
[1] = system: rhinovirus B14; experiment: (§1) Cytopathic effect was evaluated against rhino virus usingCPE/XTT assay; format: functional, human rhinovirus14
In short: (§2)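 HeLa cells were seeded at 10 000 per well in medium 199 with 5% FBS and grown overnight at 37 °C. Surviving cells were read with XTT (0.4 mg/mL) plus PMS after 3-4 h at 37 °C. IC50 (CPE inhibition) and TC50 (versus a no-drug, no-virus control) came from the linear portion of the dose–response curves.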

[2] = system: rhinovirus B14; experiment: (§3) Antiviral activity was evaluated against rhino virus using PRA assay; format: functional, organism-based, human rhinovirus14; conditions: Rhinovirus B
In short: (§4)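 Rhinovirus 14 was adsorbed for 1 h at room temperature onto confluent H-HeLa monolayers grown in medium 199 with 10% FBS. Cells were overlaid with agarose and growth medium (5% FBS) containing compound in DMSO (final DMSO 0.01%), then held at 37 °C under CO2 until plaques appeared in DMSO controls. Plates were formalin-fixed, crystal-violet stained and plaques counted, with duplicate wells averaged. IC50/IC90 were computed by Reed–Muench.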

[3] = system: Human rhinovirus sp.; experiment: as §3; format: functional, organism-based, human rhinovirus14; in short: as §4
[4] = system: Coxsackievirus A21; experiment: Broad spectrum antiviral activity was evaluated against CA21C; format: functional, organism-based; conditions: Enterovirus C
[5] = system: Coxsackievirus A21; experiment: Broad spectrum antiviral activity was evaluated against coxsackievirus A21 mouse muscle adapted (CA21M); format: functional, organism-based; conditions: Enterovirus C, Muscle tissue
[6] = system: Coxsackievirus B3; experiment: Broad spectrum antiviral activity was evaluated against CB3; format: functional, organism-based, and coxsackievirus b3; conditions: Enterovirus B
[7] = system: Human rhinovirus 1A; experiment: Broad spectrum antiviral activity was evaluated against HRV-1A; format: functional, organism-based, human rhinovirus1a
[8] = system: rhinovirus A2; experiment: Broad spectrum antiviral activity was evaluated against HRV-2; format: functional, organism-based, human rhinovirus2; conditions: Rhinovirus A
[9] = system: Poliovirus 1; experiment: Broad spectrum antiviral activity was evaluated against PV1; format: functional, organism-based; conditions: Enterovirus C
[10] = system: rhinovirus A16; experiment: Broad spectrum antiviral activity was evaluated against HRV-16; format: functional, organism-based; conditions: Rhinovirus A
[11] = system: Human rhinovirus sp.; experiment: as §1; format: functional, human rhinovirus14; in short: as §2

CNC(=O)/C=C(\c1ccc(C)cc1)c1ccc2nc(N)c(-c3ccc(F)cc3)n2n1
TC50 [1]: >10 mg/L | IC50 [2]: 0.23 mg/L (≈ 0.573 µM)

Nc1nc2ccc(/C(=N/Nc3ccccc3)c3ccccc3)nn2c1-c1ccc(F)cc1
TC50 [1]: >10 mg/L | IC50 [2]: > 10 mg/L

CNC(=O)/C=C(/c1ccccc1)c1ccc2nc(N)c(-c3ccc(F)cc3)n2n1
IC50 [2]: > 10 mg/L

CNC(=O)/C=C(/c1ccc(C)cc1)c1ccc2nc(N)c(-c3ccc(F)cc3)n2n1
TC50 [1]: >10 mg/L | IC50 [2]: > 10 mg/L

CCOC(=O)/C=C(\c1ccccc1)c1ccc2nc(N)c(-c3ccc(F)cc3)n2n1
IC50 [2]: > 10 mg/L

CNC(=O)/C=C(\c1ccccc1)c1ccc2nc(N)c(-c3ccc(F)cc3)n2n1
TC50 [1]: 4.06 mg/L (≈ 10.5 µM) | IC50 [2]: 0.11 mg/L (≈ 0.284 µM)

Nc1nc2ccc(C(=O)c3ccccc3)nn2c1-c1ccccc1
IC50 [3]: 7.19 mg/L (≈ 22.9 µM)

CNC(=O)/C=C(/c1ccc(OC)cc1)c1ccc2nc(N)c(-c3ccc(F)cc3)n2n1
TC50 [1]: >10 mg/L | IC50 [2]: 4.2 mg/L (≈ 10.1 µM)

Nc1nc2ccc(/C(=N/O)c3ccccc3)nn2c1-c1ccccc1
IC50 [4]: 0.04 mg/L (≈ 0.121 µM) | IC50 [5]: 0.02 mg/L (≈ 0.0607 µM) | IC50 [6]: 0.05 mg/L (≈ 0.152 µM) | IC50 [7]: 0.05 mg/L (≈ 0.152 µM) | IC50 [8]: 0.03 mg/L (≈ 0.0911 µM) | IC50 [9]: 0.04 mg/L (≈ 0.121 µM) | TC50 [1]: >10 mg/L | IC50 [2]: 0.04 mg/L (≈ 0.121 µM) | IC50 [10]: 0.06 mg/L (≈ 0.182 µM)

CNC(=O)/C=C(\c1ccc(OC)cc1)c1ccc2nc(N)c(-c3ccc(F)cc3)n2n1
TC50 [1]: >10 mg/L | IC50 [2]: 0.6 mg/L (≈ 1.44 µM)

Nc1nc2ccc(/C(=N/O)c3ccccc3)nn2c1-c1ccc(F)cc1
TC50 [11]: >10 mg/L | IC50 [3]: 0.05 mg/L (≈ 0.144 µM)

CC(C)S(=O)(=O)n1c(N)nc2ccc(/C(=N/O)c3ccccc3)cc21 [ENVIROXIME]
IC50 [3]: 0.05 mg/L (≈ 0.139 µM)
